This is a sample that favours compounds with a hit; in the whole collection about 2.9% have one here.
DENV2 CPE: protects cells from dengue virus 2 cytopathic effect. DENV2-infected cells, cytopathic effect rescue, plate reader. CPE inhibition, % at 9.99 µM. actives 1.7% (n = 350,000). AID 651640; in the data active = CPE inhibition above about 20%, passing the limit was not always enough; inconclusive = no clear call, values can overlap the other calls; tested in BHK-21 cells;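 note: 0% = median of neutral control wells and 100% = median of positive control wells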
CAL PDZ FP-1: human CAL PDZ-peptide interaction inhibition; AID 504414; purified CAL PDZ, TMR-peptide fluorescence polarization, 1 h; inhibition, % at 20 µM; actives 0.02% (n = 330,000); Q9HD26;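 active = highest replicate inhibition of at least 40%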;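 note: plate controls were DMSO neutral control wells for no effect and unlabeled competitor peptide control wells for full effect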
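Assay system – tagged CAL PDZ protein CerCALP, purified · Timing – 1 h at RT · Compound – single point, 20 µM · Measured by – fluorescence polarization from S- and P-plane intensities, G-factor corrected · Evaluation – inhibition from polarization loss · Probe or stimulus – TMR reporter peptide T*-PRC34 · Buffer or medium – pH 7.4 phosphate-saline buffer, reducing agent, detergent, IgG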
S100A4 inh HTS: S100A4-myosin IIA interaction inhibition. S100A4/TAMRA-MyoIIA peptide fluorescence polarization. inhibition, % at 10.7 µM. actives 0.14% (n = 360,000);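 active = mean inhibition of at least 70% across replicates, with every replicate also reaching that level; inconclusive = mean inhibition reaches 70% but some replicates fall short; inactive = mean inhibition below 70%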
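Material: S100A4 monomer protein | Medium: HEPES pH 7.2 with CaCl2, KCl, NaCl, DTT, Triton | Reagent: Labelled myosin peptide probe, 5 nM | Doses: One dose per compound | Times: 5 min incubation before reading | Benchmarks: Neutral control DMSO, positive control TFP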
SIRT5 inh: inhibitors of human sirtuin-5 desuccinylase; Q9NXA8; inhibition, % at 15 µM; Purified SirT5, succinyl-peptide AMC, trypsin-coupled fluorescence; actives 1.1% (n = 330,000); in the data active = inhibition above about 15%; inconclusive = no clear call, values can overlap the other calls
CAL PDZ FP-2: CAL PDZ (human) peptide binding inhibition; purified CAL PDZ, TMR-peptide fluorescence polarization, 1 h; inhibition, % at 24.9 µM; actives 0.92% (n = 300,000);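 active = mean inhibition of at least 30% with at least half of replicates also reaching 30%; inconclusive = no clear call, values can overlap the other calls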;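 note: 0% = DMSO neutral control and 100% = excess unlabeled competitor peptide PRC23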
ERAP1 HTS inh: ERAP1 (human) enzyme inhibition. inhibition, % at 10.7 µM. Q9NZ08. recombinant ERAP1, Leu-AMC fluorescence, 60 min. actives 0.15% (n = 340,000). AID 652197;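 active = mean replicate inhibition of at least 30%, or all replicates individually reaching that 30% level; inactive = mean below 30% and not every replicate reaching it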;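 note: 0% = neutral control wells and 100% = L-leucinethiol positive control wells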
Target sequence (Q9NZ08 whole entry, looked up): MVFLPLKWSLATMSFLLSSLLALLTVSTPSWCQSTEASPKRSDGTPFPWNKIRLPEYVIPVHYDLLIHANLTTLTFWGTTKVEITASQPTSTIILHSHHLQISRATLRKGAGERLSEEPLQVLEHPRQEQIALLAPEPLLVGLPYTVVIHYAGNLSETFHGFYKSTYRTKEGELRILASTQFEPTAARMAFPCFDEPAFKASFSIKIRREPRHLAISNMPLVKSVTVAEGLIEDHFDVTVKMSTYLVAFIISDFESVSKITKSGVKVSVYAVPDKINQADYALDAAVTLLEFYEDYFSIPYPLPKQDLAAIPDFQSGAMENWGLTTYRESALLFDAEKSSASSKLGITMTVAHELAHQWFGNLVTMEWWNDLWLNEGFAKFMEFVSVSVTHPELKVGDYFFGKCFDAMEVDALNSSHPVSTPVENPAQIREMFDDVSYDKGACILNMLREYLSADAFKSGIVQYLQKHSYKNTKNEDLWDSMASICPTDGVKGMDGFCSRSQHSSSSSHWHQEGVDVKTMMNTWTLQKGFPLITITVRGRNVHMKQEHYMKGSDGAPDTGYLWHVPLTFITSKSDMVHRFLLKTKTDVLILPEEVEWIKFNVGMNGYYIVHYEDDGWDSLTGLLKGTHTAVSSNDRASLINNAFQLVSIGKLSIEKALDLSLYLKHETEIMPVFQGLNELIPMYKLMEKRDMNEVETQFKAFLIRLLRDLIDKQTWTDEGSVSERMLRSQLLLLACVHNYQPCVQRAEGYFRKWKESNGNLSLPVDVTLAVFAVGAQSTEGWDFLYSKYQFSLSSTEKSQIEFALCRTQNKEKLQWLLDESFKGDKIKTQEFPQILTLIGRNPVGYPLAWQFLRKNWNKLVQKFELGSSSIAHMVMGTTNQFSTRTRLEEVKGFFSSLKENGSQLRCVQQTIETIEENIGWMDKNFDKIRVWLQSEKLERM
Active calls of the source: *; ? = inconclusive; / = no result given; ! = a repeat was not active.

SMILES	DENV2 CPE	CAL PDZ FP-1	S100A4 inh HTS	SIRT5 inh	CAL PDZ FP-2	ERAP1 HTS inh
O=C(Nc1ccc(F)cc1)N1CCCCN2[C@@H](CO)[C@H](c3ccc(-c4ccncc4)cc3)[C@@H]2C1	30*	/	-10	-2	/	-1
C/C=C/c1cnc2c(c1)C(=O)N([C@@H](C)CO)C[C@H](C)[C@H](CN(C)S(=O)(=O)c1ccc(F)cc1)O2	-15	/	8	1	/	-1
CCN1C(=O)[C@H]2[C@@H](c3ccc(OC)cc3)N3C(=O)CN(CCOC)C(=O)[C@@]3(Cc3ccccc3)[C@H]2C1=O	66*	1	2	-6	1	7
Cc1ccc(NS(=O)(=O)c2cccc(C(=O)NC3CCN(Cc4ccccc4)CC3)c2)cc1	-1	-1	-3	-1	89*	-3
CCOc1cc(/C=N/NC(=O)c2ccncc2)cc(Cl)c1OS(C)(=O)=O	-7	-4	-4	-26	54*	2
COc1ccc(S(=O)(=O)Nc2ccc3c(c2)CC(=O)N([C@H](C)CO)C[C@@H](C)[C@H](CN(C)C(=O)Nc2ccc(F)cc2)O3)cc1	-3	/	/	/	/	/
COC(=O)C1=C(C)Nc2c(c(=O)n(C)c(=O)n2C)C1c1cccc(O)c1 (centres undefined)	-3	-1	-4	20*	0	/
Cc1ccc(S(=O)(=O)N(C)C[C@@H]2OCCCC[C@H](C)Oc3ccc(NS(=O)(=O)c4ccc(F)cc4)cc3C(=O)N([C@H](C)CO)C[C@H]2C)cc1	8	/	-14	22*	/	0
CCN1C/C(=C\c2cccc([N+](=O)[O-])c2)C(=O)/C(=C/c2cccc([N+](=O)[O-])c2)C1	33*	0	1	1	-5	-3
O=C(CNS(=O)(=O)c1ccc([N+](=O)[O-])cc1)N/N=C\c1ccc(O)cc1	3	-1	-3	1	-2	-1
COc1ccc(C2=Nn3c(nnc3-c3ccccc3OC)SC2)cc1OCC1CC1	25*	-1	7	/	-6	/
COc1ccc(NC(=O)Nc2cccc3c2O[C@@H](CN(C)C(=O)NC2CCCCC2)[C@@H](C)CN([C@H](C)CO)C3=O)cc1	3	/	-1	3	/	-1
COc1ccc(C#Cc2ccc([C@@H]3[C@@H](CO)N4CCCCN(C(=O)Nc5ccc(F)cc5)C[C@@H]34)cc2)cc1	-12	/	102*	-3	/	-2
CCC(=O)N(C)C[C@H]1Oc2cc(-c3ccccc3F)ccc2S(=O)(=O)N([C@H](C)CO)C[C@H]1C	25*!	/	9	-15	/	-1
N#CC1C(=O)NC(c2ccccc2)=CC1c1ccccc1 (centres undefined)	5	-2	0	3	110*	-2
CCN(CC)S(=O)(=O)c1ccc(NC(=O)Nc2cccc(C(F)(F)F)c2)cc1	/	-4	/	/	-4	/
Cc1cc([N+](=O)[O-])nn1CC(=O)N/N=C/c1ccccc1O	6	-1	0	6	10	/
C[C@H]1CCCCO[C@@H](CN(C)S(=O)(=O)c2ccc(Cl)cc2)[C@@H](C)CN([C@@H](C)CO)C(=O)c2cc(NS(=O)(=O)c3ccccc3)ccc2O1	0	/	-4	3	/	-1
C[C@@H]1CN([C@@H](C)CO)C(=O)Cc2cc(NC(=O)CCCCCC(=O)Nc3ccccc3N)ccc2O[C@@H]1CN(C)Cc1ccc(-c2ccccc2)cc1	13	/	-1	-2	/	2
C[C@H](CO)N1C[C@H](C)[C@H](CN(C)C(=O)Nc2ccc(F)cc2)Oc2c(NC(=O)c3nc4ccccc4s3)cccc2C1=O	31*	/	21	5	/	0
COc1ccc(S(=O)(=O)N(C)C[C@H]2Oc3c(NS(=O)(=O)c4cccs4)cccc3C(=O)N([C@@H](C)CO)C[C@@H]2C)cc1	36*	/	-4	-1	/	-1
COc1cccc(-c2cc(C(=O)Nc3ccn(Cc4ccc(C)cc4)n3)no2)c1	1	/	-2	-7	38*	-1
COc1cccc(S(=O)(=O)N[C@@H]2CC[C@H](CCN)O[C@@H]2CO)c1	-10	/	14	2	/	13
CC(C)NC(=O)N(C)C[C@H]1Oc2ccc(NC(=O)c3ccncc3)cc2CC(=O)N([C@H](C)CO)C[C@H]1C	?	/	1	-2	/	-1
CCS(=O)(=O)Nc1ccc2c(c1)C(=O)N(C)C[C@@H](OC)[C@@H](C)CN(C(=O)C1CC1)[C@@H](C)CO2	0	/	0	-4	/	0
SMILES	DENV2 CPE	CAL PDZ FP-1	S100A4 inh HTS	SIRT5 inh	CAL PDZ FP-2	ERAP1 HTS inh
C[C@@H]1CN([C@H](C)CO)C(=O)c2cc(NC(=O)Nc3ccccc3)ccc2O[C@@H](C)CCCCO[C@@H]1CN(C)C(=O)C1CCCCC1	71*	/	5	0	/	2
CCCNC(=O)N1C[C@@H](O)COC[C@@H]2O[C@H](CC(=O)NCc3ccc(Cl)c(Cl)c3)CC[C@H]21	2	/	9	-1	/	-3
O=C(NCc1ccccc1)c1ccc(NC(=O)C2CC2)cc1	19	-1	1	/	0	/
C[C@@H]1CN([C@H](C)CO)C(=O)c2cc(NC(=O)Nc3ccc4c(c3)OCO4)ccc2O[C@H]1CN(C)Cc1ccccc1	0	/	-1	0	/	-2
O=c1c2ccc(F)cc2sn1-c1ccccc1	1	/	-1	-1	/	/
CCOC(=O)/C(C#N)=C/c1ccc(OCC(=O)Nc2ccc(OC)cc2)c(OC)c1	/	-1	/	/	75*	/
CO[C@H]1CN(C)C(=O)c2cc(NS(=O)(=O)CC(F)(F)F)ccc2OC[C@@H](C)N(CC2CCCCC2)C[C@H]1C	-1	/	2	2	/	/
CCO[C@H]1OC(C(=O)N2CCCC2)=C[C@@H](c2ccc(Br)cc2)[C@@H]1CCCO	3	/	-8	-3	/	5
C[C@H](NC(=O)C[C@@H]1CC[C@H]2[C@@H](COC[C@H](O)CN2Cc2cc(F)ccc2F)O1)c1ccccc1	-3	/	1	-2	/	3
COC(=O)CN(n1cnnc1)S(=O)(=O)c1ccc(C)cc1	/	0	/	/	1	/
C[C@@H]1CN([C@@H](C)CO)C(=O)c2cc(NS(=O)(=O)c3ccccc3)ccc2O[C@@H]1CN(C)CC1CCCCC1	-3	/	9	25*	/	0
CCC(=O)N1CC2(CCN(Cc3ccc(F)cc3)CC2)c2c(n(C)c3cc(OC)ccc23)[C@H]1CO	-4	/	0	/	/	-4
C[C@H](CO)N1C[C@H](C)[C@H](CN(C)Cc2cccnc2)Oc2cc(C#CC3CC3)ccc2S1(=O)=O	-6	/	7	-3	/	-3
Cc1ccc([N+](=O)[O-])cc1NC1CC(O)C(CO)O1 (centres undefined)	-11	1	0	-1	31*	-2
COc1ccc2c3c([nH]c2c1)[C@@H](CO)N(C(=O)C1CCCCC1)CC31CCN(C(=O)c2ccncc2)CC1	5	/	-73	3	/	0
Cc1ccc(S(=O)(=O)Nc2ccc3c(c2)C(=O)N([C@@H](C)CO)C[C@@H](C)[C@H](CN(C)C(=O)Nc2ccc(F)cc2)OCCCC[C@@H](C)O3)cc1	2	/	-2	1	/	-4
